Reference: article PMC5346463 (Anticancer research, 2014)
Converted amounts (≈) assume the structure as drawn.

What was measured:
[1] = Cytotoxicity, sulforhodamine B; assay type: cell-based; settings: human, MDA-MB-231 cells
Outline: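 MDA-MB-231 cells (DMEM high glucose, 10% FBS, antibiotic/antimycotic) plated at 5,000 cells/well and left to adhere overnight at normoxia. Pre-incubated 1 h with titrated test compound, then cultured at normoxia (21% O2, 5% CO2) or hypoxia (1% O2, 5% CO2). SRB stain after 96 h, OD read at 540 nm. IC50 given as mean±SEM, n=3.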

[2] = test system: HIF-1α; experiment: Western blot of HIF-1α protein expression in MDA-MB-231 cells; assay type: cell-based; settings: hypoxic conditions (1% oxygen)
[3] = test system: PHD3; experiment: Quantitative real-time PCR, PHD3 mRNA in MDA-MB-231 cells; assay type: cell-based; settings: 10 μM, 8 h, normalized to Cyclophilin A, n=3
Outline: (§1)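 MDA-MB-231 cells seeded at 3.5×10^5/well in six-well plates overnight. Treated 8 h with 10 μM test compound in medium under hypoxia (1% O2) or normoxia; controls got medium with […] DMSO. Total RNA isolated and reverse-transcribed. SYBR Green qPCR run with 40 ng cDNA/well, normalised to Cyclophilin A, n=3.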

[4] = test system: HIF1A; experiment: Quantitative real-time PCR, HIF1A mRNA in MDA-MB-231 cells; assay type: cell-based; settings: 10 μM, 8 h, normalized to Cyclophilin A, n=3
Outline: as §1

[5] = test system: VEGF; experiment: Quantitative real-time PCR, VEGF mRNA in MDA-MB-231 cells; assay type: cell-based; settings: 10 μM, 8 h, normalized to Cyclophilin A, n=3
Outline: as §1

[6] = Aqueous solubility, miniaturized shake-flask with LC-MS/MS; assay type: physicochemical; settings: for Solubility: room temperature
Outline: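 Test compound (1.0 mg) shaken in 1 mL water or pH 7.0 phosphate buffer for 24 h at 450 rpm, room temperature. Suspension spun at 10,000 RPM for 15 min. Supernatant quantified by ESI LC-MS/MS on a PFP column using a 0.1% formic acid/MeOH gradient at 0.4 mL/min.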

Compound: C[C@H]1O[C@@H](O[C@H]2[C@@H](O)C[C@H](O[C@H]3[C@@H](O)C[C@H](O[C@H]4CC[C@@]5(C)[C@H](CC[C@@H]6[C@@H]5C[C@@H](O)[C@]5(C)[C@@H](C7=CC(=O)OC7)CC[C@]65O)C4)O[C@@H]3C)O[C@@H]2C)C[C@H](O)[C@@H]1O [Digoxin]
- IC50 at 96 h [1]: 250 ± 50 nM

Compound: CC(=O)O[C@@]12CO[C@@H]1C[C@H](O)[C@@]1(C)C(=O)[C@H](O)C3=C(C)[C@@H](OC(=O)[C@H](O)[C@@H](NC(=O)OC(C)(C)C)c4ccccc4)C[C@@](O)([C@@H](OC(=O)c4ccccc4)[C@H]21)C3(C)C [Docetaxel]
- IC50 at 96 h [1]: < 5 nM

Compound: OCc1ccc(-c2nn(Cc3ccccc3)c3ccccc23)o1 [YC-1, 3-(5′-hydroxymethyl-2′-furyl)-1-benzyl indazole]
- HIF-1α protein accumulation under hypoxic stress (western blot) [2]: not inhibited
- PHD3 mRNA level (qPCR) ([3]; hypoxia (1% oxygen)): insignificant
- PHD3 mRNA level (qPCR) ([3]; normoxia): enhancement of PHD3 mRNA levels
- HIF1A expression (qPCR) ([4]; hypoxia (1% oxygen)): remained repressed
- HIF1A expression level (qPCR) ([4]; normoxia): significantly reduced
- VEGF expression (qPCR) ([5]; hypoxia (1% oxygen)): remained repressed
- VEGF expression level (qPCR) ([5]; normoxia): significantly reduced
- Solubility ([6]; Buffer pH 7.0, 24 h shaking): 0.94 µg/mL (≈ 3.09 µM)
- Solubility ([6]; Water, 24 h shaking): 1.241 µg/mL (≈ 4.08 µM)
- Aqueous solubility ([6]; buffer pH 7.0): 0.9 µg/mL
- Aqueous solubility ([6]; water): 1.2 µg/mL
